From ChEMBL document CHEMBL1123026, “Preparation and antiarthritic and analgesic activity of 4,5-diaryl-2-(substituted thio)-1H-imidazoles and their sulfoxides and sulfones” (1985)

Assays:
Type in all cases: functional
[1] = tested on: Mus musculus; assay: Effective dose determined by mouse phenyl-p-benzoquinone writhing (PQW) assay after peroral administration; details: po
Outline: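 Fasted (17-21 h) female white mice, 5-20 per double-blind test, dosed orally with compound suspended in 1% methylcellulose. 0.20 mL aqueous 0.01% phenyl-p-benzoquinone given i.p. 6 min before a 10-min observation for stretching/writhing. ED50 (dose protecting 50% of mice) calculated by the moving-average method.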

[2] = tested on: Rattus norvegicus; assay: Effective dose determined against rat adjuvant arthritis after peroral administration; details: po
Outline: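 Male Lewis rats (130-150 g) given 0.1 mL Mycobacterium butyricum adjuvant (5 mg/mL in mineral oil) s.c. into the right hind paw; arthritis developed for 2 weeks. Groups of 10 matched for severity were dosed orally by gavage in PVA-acacia vehicle (10 mL/kg) for 7 days. Uninjected left paw volume was measured the day after the last dose. Percent decrease was calculated vs arthritic and nonarthritic controls. ED50 was read from a visually fitted semilog dose-response line.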

[3] = tested on: Rattus norvegicus; assay: Decrease in paw volume by the effect of compound at a dose of 100 mg/kg
Outline: (§1)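 Male Lewis rats (130-150 g) got 0.1 mL adjuvant (heat-killed Mycobacterium butyricum, 5 mg/mL in mineral oil) subplantar in the right hind paw and were left 2 weeks. Groups of 10 matched for severity were dosed orally by gavage (PVA-acacia vehicle, 10 mL/kg) for 7 days. Uninjected left hind paw volume was read the next day. % decrease = (arthritic control − treated)/(arthritic − nonarthritic control) × 100; Student's t-test.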

[4] = tested on: Rattus norvegicus; assay: Decrease in paw volume was evaluated at dose 30 mg/kg; outline: as §1
[5] = tested on: Rattus norvegicus; assay: Decrease in paw volume was evaluated at dose 9 mg/kg; outline: as §1
[6] = tested on: Rattus norvegicus; assay: Decrease in paw volume was evaluated at dose 1 mg/kg; outline: as §1
[7] = tested on: Rattus norvegicus; assay: Decrease in paw volume by the effect of compound at a dose of 75 mg/kg; outline: as §1

Row | SMILES | ED50 [1] [mg/kg] | ED50 [2] [mg/kg] | other results
1 | COc1ccc(-c2nc(SC)[nH]c2-c2ccc(OC)cc2)cc1 | > 135 | 4.5 | –
2 | COc1ccc(-c2nc(S(=O)(=O)C(F)(F)C(F)F)[nH]c2-c2ccc(OC)cc2)cc1 | – | 1.4 | –
3 | O=S(=O)(CCC(F)(F)F)c1nc(-c2ccccc2)c(-c2ccccc2)[nH]1 | > 135 | > 75 | –
4 | COc1ccc(-c2[nH]c(SC(F)(F)C(F)F)nc2-c2ccccc2)cc1 | > 130 | 30 | –
5 | FC(F)C(F)(F)Sc1nc(-c2ccc(Cl)cc2)c(-c2ccc(Cl)cc2)[nH]1 | > 135 | 0.33 | –
6 | O=S(=O)(c1nc(-c2ccccc2)c(-c2ccccc2)[nH]1)C(F)(F)C(F)F | – | 0.095 | –
7 | CSc1nc(-c2ccc(F)cc2)c(-c2ccc(F)cc2)[nH]1 | > 130 | 4 | –
8 | Fc1ccc(-c2[nH]c(SC(F)(F)C(F)F)nc2-c2ccc(Cl)cc2)cc1 | > 130 | – | –
9 | Fc1ccc(-c2nc(SC(F)(F)C(F)F)[nH]c2-c2ccc(C(F)(F)F)cc2)cc1 | > 130 | – | –
10 | FC(F)C(F)(F)Sc1nc(-c2ccc(C(F)(F)F)cc2)c(-c2ccccc2)[nH]1 | > 130 | – | –
11 | Cc1ccc(-c2nc(SC(F)(F)C(F)F)[nH]c2-c2ccc(C)cc2)cc1 | > 130 | 27 | –
12 | COc1ccc(-c2nc([S+]([O-])CC(F)(F)F)[nH]c2-c2ccc(OC)cc2)cc1 (centres undefined) | – | 11 | –
13 | Cc1ccc(-c2[nH]c(S(C)(=O)=O)nc2-c2ccccc2)cc1 | > 130 | – | Decrease [3]: 45%
14 | COc1ccc(-c2nc(SC(C)C)[nH]c2-c2ccc(OC)cc2)cc1 | – | – | Decrease [4]: 38%
15 | COc1ccc(-c2nc([S+](C)[O-])[nH]c2-c2ccc(OC)cc2)cc1 (centres undefined) | > 135 | 6.5 | –
16 | CS(=O)(=O)c1nc(-c2ccc(Cl)cc2)c(-c2ccc(Cl)cc2)[nH]1 | 3.7 | – | –
17 | CCCC[S+]([O-])c1nc(-c2ccccc2)c(-c2ccccc2)[nH]1 (centres undefined) | > 130 | > 100 | –
18 | COc1ccc(-c2nc(SC[S+](C)[O-])[nH]c2-c2ccc(OC)cc2)cc1 (centres undefined) | – | 52 | –
19 | [O-][S+](CCC(F)(F)C(F)(F)F)c1nc(-c2ccccc2)c(-c2ccccc2)[nH]1 (centres undefined) | > 130 | > 75 | –
20 | FC(Br)C(F)(F)Sc1nc(-c2ccccc2)c(-c2ccccc2)[nH]1 (centres undefined) | > 130 | 11 | –

Row | SMILES | ED50 [1] [mg/kg] | ED50 [2] [mg/kg] | other results
21 | CSc1nc(-c2ccc(C(F)(F)F)cc2)c(-c2ccc(C(F)(F)F)cc2)[nH]1 | > 130 | – | Decrease [5]: 29%
22 | CSCSc1nc(-c2ccccc2)c(-c2ccccc2)[nH]1 | > 130 | > 50 | –
23 | Fc1ccc(-c2nc(SC(F)F)[nH]c2-c2ccc(F)cc2)cc1 | > 130 | – | –
24 | CCCS(=O)(=O)c1nc(-c2ccccc2)c(-c2ccccc2)[nH]1 | > 130 | – | Decrease [3]: 26%
25 | FC(F)(F)Sc1nc(-c2ccc(Cl)c(Cl)c2)c(-c2ccccc2)[nH]1 | > 130 | – | –
26 | FC(F)C(F)(F)Sc1nc(-c2ccc(Cl)cc2)c(-c2ccc(C(F)(F)F)cc2)[nH]1 | > 130 | – | Decrease [6]: 35%
27 | CSc1nc(-c2ccc(C(F)(F)F)cc2)c(-c2ccccc2)[nH]1 | > 130 | – | Decrease [5]: 41%
28 | C=CCS(=O)(=O)c1nc(-c2ccc(OC)cc2)c(-c2ccc(OC)cc2)[nH]1 | > 130 | 10 | –
29 | FC(F)Sc1nc(-c2ccccc2)c(-c2ccccc2)[nH]1 | > 130 | 27 | –
30 | FCC(F)(F)Sc1nc(-c2ccccc2)c(-c2ccccc2)[nH]1 | > 135 | 2 | –
31 | CS(=O)(=O)c1nc(-c2ccc(F)cc2)c(-c2ccc(C(F)(F)F)cc2)[nH]1 | > 130 | – | –
32 | [O-][S+](CCC(F)(F)F)c1nc(-c2ccccc2)c(-c2ccccc2)[nH]1 (centres undefined) | > 130 | > 75 | –
33 | CSc1nc(-c2ccc(F)cc2)c(-c2ccc(C(F)(F)F)cc2)[nH]1 | > 130 | – | –
34 | C[S+]([O-])c1nc(-c2cccc(F)c2)c(-c2ccccc2)[nH]1 (centres undefined) | > 130 | – | Decrease [3]: 67%
35 | FC(F)(F)Sc1nc(-c2ccccc2)c(-c2ccccc2)[nH]1 | > 130 | – | Decrease [6]: 27%
36 | COc1ccc(-c2[nH]c(SC(F)(F)C(F)F)nc2-c2ccc(F)cc2)cc1 | > 130 | – | –
37 | CS(=O)(=O)c1nc(-c2ccc(F)cc2)c(-c2ccc(F)cc2)[nH]1 | > 130 | – | –
38 | CCS(=O)(=O)c1nc(-c2ccccc2)c(-c2ccccc2)[nH]1 | > 135 | – | Decrease [3]: 32%
39 | CS(=O)(=O)c1nc(-c2cccc(F)c2)c(-c2ccccc2)[nH]1 | > 130 | – | Decrease [7]: 32%
40 | FC(F)C(F)(F)Sc1nc(-c2ccc(Cl)cc2)c(-c2ccccc2)[nH]1 | > 130 | – | –
